This passage reports Kd results from article PMC4775309 (Biochemistry, 2016).

A word on the Kd: it is the free concentration of one partner at which half of the binding sites on the other are occupied at equilibrium, for simple one-to-one binding. Higher therefore signals weaker binding.

Holding throughout (test): Fluorescence quenching binding assay, NADPH-free apoenzyme
One assay deals with T1, wild-type EryKR3^0 (Saccharopolyspora erythraea, UniProt Q03132).
T1 sequence (Q03132 1132-1297 limits assumed): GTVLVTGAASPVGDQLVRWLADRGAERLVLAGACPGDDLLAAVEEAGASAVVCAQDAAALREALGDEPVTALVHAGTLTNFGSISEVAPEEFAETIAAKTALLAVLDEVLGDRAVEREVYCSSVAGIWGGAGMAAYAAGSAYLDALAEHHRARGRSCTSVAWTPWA
The method in brief: (§1)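 Cofactor removed by dialysis, 36 h, against 50 mM potassium phosphate pH 7.5 with 1 M KBr, 5 mM EDTA and 10% glycerol, then 36 h into 50 mM sodium phosphate pH 7.5 with 10% glycerol. Apoenzyme (1 μM) titrated with (±)-2-methyl-3-ketopentanoyl-SNAC (0–50 mM final), 20 min at room temperature. Fluorescence read at pH 7.2 and 30 °C (ex 280, em 338 nm). Quenching (Fapo−Fobs) fitted to a one-site saturation model for Kd.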

Another assay deals with T2, wild-type PicKR3^0 (Streptomyces venezuelae, UniProt Q9ZGI4).
T2 sequence (Q9ZGI4 1150-1343 limits assumed): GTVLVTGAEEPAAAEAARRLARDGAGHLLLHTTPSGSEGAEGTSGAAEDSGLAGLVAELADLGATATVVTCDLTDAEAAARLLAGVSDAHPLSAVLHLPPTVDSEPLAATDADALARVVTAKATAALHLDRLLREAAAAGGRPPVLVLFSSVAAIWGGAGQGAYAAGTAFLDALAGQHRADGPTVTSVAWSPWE
The method, boiled down:
as §1

The target in the next assay is wild-type EryKR1 (Saccharopolyspora erythraea, UniProt Q03131). The method, boiled down: as §1
wild-type EryKR1, sequence (Q03131 1613-1790 limits assumed): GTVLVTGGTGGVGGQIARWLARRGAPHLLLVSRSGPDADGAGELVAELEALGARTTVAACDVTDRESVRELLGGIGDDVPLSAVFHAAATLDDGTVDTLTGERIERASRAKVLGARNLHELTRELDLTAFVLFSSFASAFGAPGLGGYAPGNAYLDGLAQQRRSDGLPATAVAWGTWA

Molecules are shown by their SMILES.

On to `CCC(=O)C(C)C(=O)SCCNC(C)=O` (racemic) [compound 1, (±)-2-methyl-3-ketopentanoyl-N-acetycysteamine (SNAC) thioester], for which the results for the Kd on wild-type EryKR3^0, at wild-type PicKR3^0 and on wild-type EryKR1 were 8 ± 0.4 mM, 5 ± 0.3 mM and 7.7 ± 0.4 mM, respectively.
